The values that follow come from ChEMBL document CHEMBL6134795, “Mannich reaction mediated derivatization of chromones and their biological evaluations as putative multipotent ligands for the treatment of Alzheimer's disease” (RSC Med Chem, 2024).

Data set [1] addresses T1, Cholinesterase (Homo sapiens, UniProt P06276). As to the kind of experiment: Inhibition of recombinant BuChE (unknown origin) using BTCI as substrate at 20 uM preincubated for 30 mins followed by substrate addition by TECAN multiplate reader analysis relative to control. The procedure, abridged: (§1)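 Ellman method as for AChE, using butyrylcholinesterase with BTCI as substrate. Enzyme and compound preincubated 30 min at 37 °C in a CO2 incubator, then DTNB and BTCI added; absorbance read at 417 nm. Screening at 20 μM as % inhibition; IC50 for compounds exceeding 50% inhibition at 20 μM. Triplicate.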

Data set [2] deals with T2, Amine oxidase [flavin-containing] B (Homo sapiens, UniProt P27338).
T2 sequence (P27338 whole entry): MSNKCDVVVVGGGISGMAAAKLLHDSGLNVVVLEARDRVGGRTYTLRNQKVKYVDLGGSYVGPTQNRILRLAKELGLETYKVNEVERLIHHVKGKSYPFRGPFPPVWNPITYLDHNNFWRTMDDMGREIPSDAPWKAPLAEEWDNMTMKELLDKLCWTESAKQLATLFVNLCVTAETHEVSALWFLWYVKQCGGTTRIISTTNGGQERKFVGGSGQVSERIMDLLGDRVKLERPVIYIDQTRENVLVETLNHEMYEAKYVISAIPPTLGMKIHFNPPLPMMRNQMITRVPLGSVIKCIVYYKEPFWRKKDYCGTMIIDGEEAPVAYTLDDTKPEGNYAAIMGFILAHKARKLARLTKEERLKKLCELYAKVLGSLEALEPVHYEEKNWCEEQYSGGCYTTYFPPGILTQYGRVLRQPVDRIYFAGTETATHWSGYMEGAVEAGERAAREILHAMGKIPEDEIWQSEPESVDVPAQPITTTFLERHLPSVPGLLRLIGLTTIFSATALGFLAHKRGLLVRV
As to the kind of experiment: Inhibition of recombinant MAO-B (unknown origin) at 20 uM preincubated for 30 mins followed substrate addition by Amplex Red reagent based fluorescence analysis relative to control. The procedure, abridged:
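Recombinant MAO enzyme preincubated with compound 30 min at 37 °C; substrate, HRP and Amplex Red working solution then added; H2O2 formation read at 37 °C by fluorescence, ex 545/em 590 nm. Screening at 20 μM as % inhibition versus control; IC50 only for compounds above 50% inhibition at 20 μM; triplicate (n = 3).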

The target of data set [3] is Amyloid-beta precursor protein (Homo sapiens) (UniProt P05067). As to the kind of experiment: Inhibition of self-induced amyloid beta (1 to 42 residues) (unknown origin) aggregation at 20 uM incubated at 48 hrs by fluorimetry-based thioflavin T assay. A digest of the protocol:
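Aβ1-42 pretreated with HFIP (1 mg mL−1) and dried, then incubated with compound (20 μM) at 37 °C for 24 h; an aliquot transferred and incubated further to 48 h. Glycine–NaOH buffer pH 8.0 with 5 μM ThT added; fluorescence read at 440–485 nm. % inhibition calculated against the Aβ-only control taken as 0%.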

Data set [4] deals with T1, Cholinesterase. Nature of the data set: Inhibition of recombinant BuChE (unknown origin) using BTCI as substrate preincubated for 30 mins followed by substrate addition by TECAN multiplate reader analysis. The procedure, abridged: as §1
In data set [5] the target is T2, Amine oxidase [flavin-containing] B. As to the kind of experiment: Inhibition of recombinant MAO-B (unknown origin) preincubated for 30 mins followed substrate addition by Amplex Red reagent based fluorescence analysis.
For data set [6], the target named is Amyloid-beta precursor protein (Homo sapiens) (UniProt P05067). As to the kind of experiment: Inhibition of self-induced amyloid beta (1 to 42 residues) (unknown origin) aggregation assessed as reduction in plaques formation measured after 72 hrs by FE-SEM analysis. A digest of the protocol:
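HFIP-pretreated Aβ1-42 incubated with or without inhibitor for 72 h; samples placed on carbon-coated copper grids, dried 1 h at 37 °C, imaged by FE-SEM. Glycine–NaOH buffer served as blank and Aβ alone as control.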

The target of data set [7] is T3, Acetylcholinesterase (Homo sapiens, UniProt P22303). Nature of the data set: Reversible inhibition of AChE (unknown origin) assessed as residual activity at 100 times IC50 incubated for 30 mins by dilution method relative to control. A digest of the protocol:
(§2)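 Samples then diluted 100-fold with substrate, giving final inhibitor levels of 0.1× and 1× IC50. Recovered activity measured relative to control; triplicate.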

The target of data set [8] is T3, Acetylcholinesterase. As to the kind of experiment: Reversible inhibition of AChE (unknown origin) assessed as residual activity at 0.1 times IC50 incubated for 30 mins by dilution method relative to control. The procedure, abridged: as §2
Data set [9] concerns the target T2, Amine oxidase [flavin-containing] B. Nature of the data set: Reversible inhibition of MAO-B (unknown origin) assessed as residual activity at 100 times IC50 incubated for 30 mins by dilution method relative to control. To be noted: 0.5 h.
For data set [10] the target is unchanged. Nature of the data set: Reversible inhibition of MAO-B (unknown origin) assessed as residual activity at 10 times IC50 incubated for 30 mins by dilution method relative to control. To be noted: 0.5 h.
Data set [11] has as its system SH-SY5Y. Nature of the data set: Cytotoxicity against human SH-SY5Y cells assessed as cell viability at 1 uM by MTT assay relative to control. The following applies: read-out: Activity. The format is functional. The procedure, abridged:
(§3)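 SH-SY5Y cells (DMEM/F-12 with 10% FBS, 1% horse serum, 1% penicillin) preincubated 24 h with compound at 1, 5 or 25 μM; MTT converted to formazan, solubilised in DMSO, absorbance read at 595 nm; viability expressed as percentage of untreated control.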

Data set [12] deals with SH-SY5Y. As to the kind of experiment: Cytotoxicity against human SH-SY5Y cells assessed as cell viability at 25 uM by MTT assay relative to control. Format: functional. To be noted: read-out: Activity. A digest of the protocol:
as §3

Data set [13] has as its system SH-SY5Y. As to the kind of experiment: Inhibition of ROS production in human SH-SY5Y cells assessed as intracellular ROS level at 25 uM incubated for 24 hrs by DCF-DA staining based fluorescence analysis relative to control. The format is functional. The procedure, abridged:
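Cultured SH-SY5Y cells exposed to compound (1, 5, 25 μM) for 24 h; intracellular ROS detected with DCF-DA, which is converted to fluorescent 2,7-DCF, read at ex 478/em 518 nm. Inhibition is expressed relative to control. Mean ± SD of triplicate or more independent experiments.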

Data set [14] relates to SH-SY5Y. As to the kind of experiment: Neuroprotective activity against 6-OHDA-induced cytotoxicity in human SH-SY5Y cells assessed as cell viability at 1 uM incubated for 24 hrs followed by exposure to 6-OHDA by MTT assay relative to control. Format: functional. The following applies: read-out: Activity. The procedure, abridged: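 SH-SY5Y cells treated with compound (1, 5, 25 μM) and challenged with 6-OHDA; cultured 24 h at 37 °C under humidified 5% CO2. Viability measured by MTT as formazan absorbance at 594 nm and expressed relative to control.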

Active and inactive are the calls of the source. The rule behind the calls is not given here.

T3 sequence (P22303 whole entry): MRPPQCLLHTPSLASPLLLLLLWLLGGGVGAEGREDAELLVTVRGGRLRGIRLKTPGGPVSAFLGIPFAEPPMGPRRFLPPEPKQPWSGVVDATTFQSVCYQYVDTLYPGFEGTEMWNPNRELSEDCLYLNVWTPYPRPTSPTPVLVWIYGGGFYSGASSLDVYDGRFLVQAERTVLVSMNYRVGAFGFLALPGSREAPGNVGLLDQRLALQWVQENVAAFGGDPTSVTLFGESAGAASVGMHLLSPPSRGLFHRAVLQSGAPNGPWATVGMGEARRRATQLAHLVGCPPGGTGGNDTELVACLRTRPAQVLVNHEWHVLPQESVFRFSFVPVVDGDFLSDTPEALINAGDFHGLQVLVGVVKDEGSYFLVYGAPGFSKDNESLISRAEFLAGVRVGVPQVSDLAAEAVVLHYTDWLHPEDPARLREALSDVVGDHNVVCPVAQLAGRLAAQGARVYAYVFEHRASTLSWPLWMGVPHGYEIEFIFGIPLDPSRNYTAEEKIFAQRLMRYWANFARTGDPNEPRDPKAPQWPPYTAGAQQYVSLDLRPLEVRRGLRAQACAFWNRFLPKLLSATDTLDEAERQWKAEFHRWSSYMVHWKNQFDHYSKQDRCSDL
Amyloid-beta precursor protein (Homo sapiens), sequence (P05067 whole entry, the tested form may be a part): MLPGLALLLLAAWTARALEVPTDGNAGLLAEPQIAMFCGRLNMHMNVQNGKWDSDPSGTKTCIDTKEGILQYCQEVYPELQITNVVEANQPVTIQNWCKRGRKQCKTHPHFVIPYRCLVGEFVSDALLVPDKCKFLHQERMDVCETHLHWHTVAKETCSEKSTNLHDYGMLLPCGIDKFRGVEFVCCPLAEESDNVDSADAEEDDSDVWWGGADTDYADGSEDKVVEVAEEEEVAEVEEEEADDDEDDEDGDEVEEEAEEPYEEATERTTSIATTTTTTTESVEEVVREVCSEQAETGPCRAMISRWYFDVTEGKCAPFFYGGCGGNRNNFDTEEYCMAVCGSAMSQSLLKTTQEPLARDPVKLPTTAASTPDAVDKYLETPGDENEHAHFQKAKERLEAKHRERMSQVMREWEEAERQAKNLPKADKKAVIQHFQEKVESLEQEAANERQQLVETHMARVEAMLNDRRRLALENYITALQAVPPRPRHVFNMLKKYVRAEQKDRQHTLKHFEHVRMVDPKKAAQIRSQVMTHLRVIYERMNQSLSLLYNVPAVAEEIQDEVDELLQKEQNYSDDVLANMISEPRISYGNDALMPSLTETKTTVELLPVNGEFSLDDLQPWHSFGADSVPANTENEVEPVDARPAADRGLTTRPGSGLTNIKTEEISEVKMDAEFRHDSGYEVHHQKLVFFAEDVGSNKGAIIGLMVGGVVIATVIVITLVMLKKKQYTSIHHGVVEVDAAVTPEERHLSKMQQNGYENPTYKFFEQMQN
T1 sequence (P06276 whole entry): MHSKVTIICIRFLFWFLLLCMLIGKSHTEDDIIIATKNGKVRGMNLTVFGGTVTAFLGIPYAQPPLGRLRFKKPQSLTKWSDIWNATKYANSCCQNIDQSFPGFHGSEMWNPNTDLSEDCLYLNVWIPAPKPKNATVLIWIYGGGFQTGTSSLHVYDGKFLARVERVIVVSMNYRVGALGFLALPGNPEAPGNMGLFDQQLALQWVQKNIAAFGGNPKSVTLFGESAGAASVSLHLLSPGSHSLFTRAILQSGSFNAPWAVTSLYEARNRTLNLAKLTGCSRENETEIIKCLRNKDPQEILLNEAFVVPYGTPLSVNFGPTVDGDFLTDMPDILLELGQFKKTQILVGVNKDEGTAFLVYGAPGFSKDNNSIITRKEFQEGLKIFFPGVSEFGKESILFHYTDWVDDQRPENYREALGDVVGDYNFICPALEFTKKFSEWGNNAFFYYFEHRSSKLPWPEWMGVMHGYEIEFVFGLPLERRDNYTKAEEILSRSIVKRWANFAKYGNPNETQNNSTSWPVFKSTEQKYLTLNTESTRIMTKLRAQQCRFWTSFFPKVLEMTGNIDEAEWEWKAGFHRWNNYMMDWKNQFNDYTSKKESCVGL

On to `C#CCCCOc1ccc(-c2cc(=O)c3ccccc3o2)cc1CN1CCCCC1`, for which the inhibition on Cholinesterase [1] came to 87.9%; in data set [3] it was 32.2%. The inhibition at 20 µM in data set [2] was found to be 61.2%. The IC50 on Cholinesterase [4] is 11 µM; in [5] it was 12.3 µM. For the same molecule, the inhibition result in data set [6] was “Active”. Also, the Activity on Acetylcholinesterase [7] came to 17.7%; on Acetylcholinesterase [8] it was 60.6%; in data set [9], 15%; in data set [10] it was 27.8%. The viability at 1 µM is 99.6% with SH-SY5Y [11] and 55.1% in the data set on SH-SY5Y [14]. Also, in the data set with SH-SY5Y [12], the viability at 25 µM was found to be 88.3%. Moreover, in the data set on SH-SY5Y [13], the inhibition at 25 µM worked out at 34.8%.
